Assay outcomes: PubChem, several laboratories
NR2E3 ag-1: activates human photoreceptor nuclear receptor NR2E3. Q9Y5X4. GST-NR2E3/biotin-RetCOR TR-FRET, 1536-well. inhibition of corepressor binding, % at 4.78 µM. 320,000 tested, 0.12% active. AID 2300;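 active = percent inhibition above the cutoff of mean plus 3 SD of all tested compounds, set per screening campaign, cut at about 20% in these data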;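 note: 0% = DMSO wells and 100% = biotin wells as full block of FRET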
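Material – GST-tagged NR2E3 plus biotinylated RetCOR corepressor · Quantity – NR2E3 fusion 1.35 nM · Times – 5 h incubation at 4 °C · Medium – pH 7.5 Tris-based buffer · Technique – TR-FRET, Eu(K)-anti-GST donor, streptavidin-D2 acceptor, ex 340, em 617/671 nm · Benchmarks – high control biotin, low control 0.6% DMSO · Format – 1536-well plates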
Rev-erbA mod: Rev-erb alpha (human) modulation; 370,000 tested, 0.79% active; Rev-erbα–FITC-DNA binding, fluorescence polarization, 90 min; P20393; AID 1259318; activity, % at 10 µM;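 active = activity above about 14%, limit read from the data; passing the limit was not always enough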;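 note: 0% = DMSO wells with 35 nM protein and 100% = DMSO wells with 750 nM protein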
PG9 binder: small molecules binding HIV-1 gp120 antibody PG9. TR-FRET gp120-PG9 antibody binding. inhibition, % at 6.7 µM. 360,000 tested, 0.43% active. AID 624416; in the data active = inhibition above about 8.5%
Neddylation inh: inhibitors of human cullin neddylation | calls only at 25 µM | AID 651699 | TR-FRET cullin neddylation, biochemical | 360,000 tested, 0.58% active | P61081+Q13564; in the data active = inhibition above about 36%
Target sequence (P61081 whole entry, looked up): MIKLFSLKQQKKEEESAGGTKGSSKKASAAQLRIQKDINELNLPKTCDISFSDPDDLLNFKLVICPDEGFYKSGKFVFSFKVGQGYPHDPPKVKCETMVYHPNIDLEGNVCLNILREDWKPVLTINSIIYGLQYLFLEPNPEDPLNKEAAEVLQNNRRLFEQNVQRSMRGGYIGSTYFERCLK
Target sequence (Q13564 whole entry, looked up): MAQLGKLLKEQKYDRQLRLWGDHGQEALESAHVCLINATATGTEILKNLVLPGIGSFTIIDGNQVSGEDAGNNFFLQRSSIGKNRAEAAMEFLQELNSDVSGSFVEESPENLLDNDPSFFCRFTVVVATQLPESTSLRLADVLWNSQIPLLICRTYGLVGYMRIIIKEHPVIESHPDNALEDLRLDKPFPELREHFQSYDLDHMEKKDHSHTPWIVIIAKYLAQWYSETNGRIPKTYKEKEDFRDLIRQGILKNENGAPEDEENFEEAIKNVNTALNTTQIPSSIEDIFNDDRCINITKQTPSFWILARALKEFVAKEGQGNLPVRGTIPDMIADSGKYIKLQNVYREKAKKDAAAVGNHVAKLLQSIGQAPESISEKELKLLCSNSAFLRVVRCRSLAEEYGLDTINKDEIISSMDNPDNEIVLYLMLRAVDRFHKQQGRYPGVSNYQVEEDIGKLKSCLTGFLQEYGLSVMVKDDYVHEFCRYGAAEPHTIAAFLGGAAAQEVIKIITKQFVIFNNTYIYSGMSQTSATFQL
NR2E3 ag-2: human photoreceptor-specific nuclear receptor agonism; 360,000 tested, 0.35% active; CHO-S Gal4-NCOR/VP16-NR2E3 two-hybrid, luciferase; inhibition of corepressor binding, % at 3.98 µM;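 active = inhibition above the mean of all tested compounds plus 3 SD, cut at about 70% in these data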;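 note: 0% = DMSO with NR2E3 transfected cells and 100% = cells lacking NR2E3 construct; higher means lower luciferase signal from less NR2E3 corepressor binding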
NR1D1 mod conf: Rev-erb alpha (human) modulation, hit confirmation; shares compounds with Rev-erbA mod; Rev-erb alpha FITC-DNA binding, fluorescence polarization, 90 min; activation, % at 25 µM; 3,000 tested, 61% active;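 active = activation at or above a set limit, or at least 3 SD above the negative control mean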;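 note: 0% = 35 nM protein with DMSO and 100% = 750 nM protein high control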
RORg DNA counter: RORgamma DNA-binding activity, dose-response counter-screen | shares compounds with Rev-erbA mod | purified RORgamma protein-FITC-DNA binding, fluorescence polarization | IC50, µM | 910 tested, 8% active;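 active = Compounds whose fitted half-maximal concentration for disrupting protein-DNA binding is below 10 micromolar; the record names Rev-erb in its text, so the target is in doubt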
An asterisk follows results filed as active; i = inactive; / = not tested or not shown. Shown are actives, neighbours in structure and some others; about 2% of the full set was active somewhere.

SMILES | NR2E3 ag-1 | Rev-erbA mod | PG9 binder | Neddylation inh | NR2E3 ag-2 | NR1D1 mod conf | others
CC(=O)c1cccc(OCC(=O)c2cc(C)n(-c3cc(C)on3)c2C)c1 | 0 | 1 | 0 | i | 23 | /
Cc1nc(NCCc2cnc[nH]2)c2oc3ccccc3c2n1 | 1 | -2 | -1 | i | -18 | /
O=C(Nc1ccc(Br)cc1F)c1ccc2nsnc2c1 | -2 | 31* | 1 | i | -24 | 22*
O=C1c2cccc3c([N+](=O)[O-])c(O)cc(c23)C(=O)N1Nc1ccccc1 | 0 | -3 | -2 | i | -26 | /
CCOc1cccc2cc(C(=O)NCc3ccccc3)c(=N)oc12 | -5 | / | / | i | -18 | /
COc1cc(OC)cc(-c2c(C#Cc3ccsc3)c3cc(-c4ccc5c(c4)OCO5)ccc3n2C)c1 | / | 26* | -6 | i | -26 | 26*
O=C1CN(c2nc(-c3ccccc3)c3ccccc3n2)c2ccccc2N1 | -3 | 34* | 1 | i | 13 | 15
CC1=CC(=O)C(C(C)C)=C/C1=N\OS(=O)(=O)c1ccccc1 | / | 1 | / | / | / | /
CCOC(=O)Cn1nnnc1C(CC)N(Cc1cccs1)Cc1cc2cc(C)ccc2[nH]c1=O (stereo not given) | -1 | 4 | 1 | i | -28 | /
COC(=O)Cc1ccc(NC(=O)c2ccccc2Cl)cc1 | 4 | 6 | 0 | i | -14 | /
COc1cc(C)ccc1S(=O)(=O)NC(=O)C1(C)CCN1C(=O)COc1ccc(Cl)cc1 (stereo not given) | / | 6 | -1 | i | 14 | /
COc1ccc(C)c2sc(=NC(=O)c3cccc(N4C(=O)CCC4=O)c3)n(C)c12 | 0 | 43* | -2 | i | -15 | 23*
COc1ccc(NC(=O)c2sc3ncn(CC(=O)N4CCN(c5ccccn5)CC4)c(=O)c3c2C)c(OC)c1 | 1 | 48* | 0 | i | 7 | 13
CCOC(=O)c1c(-c2ccc(C)cc2)csc1NC(=O)c1cccc(N2C(=O)CCC2=O)c1 | -5 | 26* | -1 | i | 2 | 9
CN1C(=O)c2cc(NC(=O)Nc3ccccc3)ccc2OC[C@H]2O[C@@H](CC(=O)NC3CCC3)CC[C@@H]21 | / | 49* | / | / | / | 29* | RORg DNA counter=>40
O=C(C1CCCN1S(=O)(=O)c1cccs1)N1CCc2ccccc2C1 (stereo not given) | / | 2 | / | / | / | /
COC(=O)C1CN(Cc2cn(Cc3ccccc3)nn2)CCS(=O)(=O)N1Cc1ccc(OC)cc1 (stereo not given) | / | 2 | / | / | / | /
CCOc1ccc(N(CC(=O)N2CCCC2)S(=O)(=O)c2ccc(Cl)cc2)cc1 | -2 | -6 | -2 | i | -6 | /
O=C(c1ccccc1)n1c2ccccc2c(=O)n1-c1ccccc1CCl | / | / | / | i | -64 | /
Cc1ccc(-c2nn3c(C)nnc3s2)cc1NC(=O)c1ccc(-c2ccc(Cl)cc2Cl)o1 | -3 | 124* | 1 | / | -18 | 186* | RORg DNA counter=i
CC1=C(C)C(=O)C(C(CCCCCC(=O)O)c2ccccc2)=C(C)C1=O (stereo not given) | / | -7 | / | / | / | /
CCOC(=O)C1=C(C#N)C(C(=O)OCC)c2ncccc21 (stereo not given) | / | 34* | 2 | i | 5 | 22*
CCOC(=O)c1cc(N2CCCCC2)nc2ccccc12 | / | 3 | 0 | / | -21 | /
CC(=O)Nc1cccc(NC(=O)CSc2nc(C)c(C)c(C)c2C#N)c1 | -1 | -6 | 1 | i | 4 | /
COc1ccc2cc(C#N)c(SCC(=O)N3CCCC3)nc2c1 | 3 | -2 | -3 | i | -3 | /
SMILES | NR2E3 ag-1 | Rev-erbA mod | PG9 binder | Neddylation inh | NR2E3 ag-2 | NR1D1 mod conf | others
O=C(CCCC(=O)OCC(=O)c1cccs1)Nc1ccc(Oc2ccccc2)cc1 | 1 | 68* | 0 | i | -16 | 48* | RORg DNA counter=>40
COc1cccc(NS(=O)(=O)c2ccc3c(c2)N(C(C)=O)CCO3)c1 | -4 | 0 | 0 | i | -2 | /
CC1(C)Cc2c(c(N3CCOCC3)nc3sc4c(NCCN5CCOCC5)nnnc4c23)CS1 | 2 | 4 | -1 | i | -1 | /
C=C(C)CSc1nc(N)c(C#N)c(-c2ccc(C)cc2)c1C#N | 6 | 24* | -2 | i | -30 | 18*
Cc1cc(N2CCN(c3cccc(C(F)(F)F)c3)CC2)n2ncnc2n1 | -3 | 5 | 1 | i | -7 | /
COC(=O)[C@@]12CCCCN1[C@H](c1ccc(-c3cc(C(C)=O)cs3)c(OC)c1)[C@H]1C(=O)N(C)C(=O)[C@H]12 | -1 | 41* | -3 | i | -12 | 34*
